Calls of active or inactive are those of the source. No cut-off for these calls is given here.
What was measured:
[1] = organism: Rattus norvegicus; experiment: Inhibition of tunicamycin ER stress-induced IRE1alpha activation in rat INS-1 cells assessed as suppression of tunicamycin-induced increase in XBP1 mRNA levels up to 10 uM after 8 hrs by qRT-PCR analysis; format: cell-based
How it was run: (§1)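 INS-1 cells, 4×10^5 per well, were exposed to tunicamycin 0.1 μg/mL with compound or DMSO for 8 h. qRT-PCR for ATF4, CHOP, Bip, GRP94, or spliced XBP1 using splicing-specific primers. Values were normalized to cyclophilin A by ΔΔCt and given as fold over untreated control. Triplicate wells, 3 independent experiments.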

[2] = target: T1, Eukaryotic translation initiation factor 2-alpha kinase 3 (Rattus norvegicus) (UniProt Q9Z1Z1); experiment: Inhibition of PERK activation in rat INS-1 cells assessed as suppression of tunicamycin-induced increase in ATF4 mRNA levels up to 10 uM after 8 hrs by qRT-PCR analysis; format: cell-based; how it was run: as §1
T1 sequence (whole entry): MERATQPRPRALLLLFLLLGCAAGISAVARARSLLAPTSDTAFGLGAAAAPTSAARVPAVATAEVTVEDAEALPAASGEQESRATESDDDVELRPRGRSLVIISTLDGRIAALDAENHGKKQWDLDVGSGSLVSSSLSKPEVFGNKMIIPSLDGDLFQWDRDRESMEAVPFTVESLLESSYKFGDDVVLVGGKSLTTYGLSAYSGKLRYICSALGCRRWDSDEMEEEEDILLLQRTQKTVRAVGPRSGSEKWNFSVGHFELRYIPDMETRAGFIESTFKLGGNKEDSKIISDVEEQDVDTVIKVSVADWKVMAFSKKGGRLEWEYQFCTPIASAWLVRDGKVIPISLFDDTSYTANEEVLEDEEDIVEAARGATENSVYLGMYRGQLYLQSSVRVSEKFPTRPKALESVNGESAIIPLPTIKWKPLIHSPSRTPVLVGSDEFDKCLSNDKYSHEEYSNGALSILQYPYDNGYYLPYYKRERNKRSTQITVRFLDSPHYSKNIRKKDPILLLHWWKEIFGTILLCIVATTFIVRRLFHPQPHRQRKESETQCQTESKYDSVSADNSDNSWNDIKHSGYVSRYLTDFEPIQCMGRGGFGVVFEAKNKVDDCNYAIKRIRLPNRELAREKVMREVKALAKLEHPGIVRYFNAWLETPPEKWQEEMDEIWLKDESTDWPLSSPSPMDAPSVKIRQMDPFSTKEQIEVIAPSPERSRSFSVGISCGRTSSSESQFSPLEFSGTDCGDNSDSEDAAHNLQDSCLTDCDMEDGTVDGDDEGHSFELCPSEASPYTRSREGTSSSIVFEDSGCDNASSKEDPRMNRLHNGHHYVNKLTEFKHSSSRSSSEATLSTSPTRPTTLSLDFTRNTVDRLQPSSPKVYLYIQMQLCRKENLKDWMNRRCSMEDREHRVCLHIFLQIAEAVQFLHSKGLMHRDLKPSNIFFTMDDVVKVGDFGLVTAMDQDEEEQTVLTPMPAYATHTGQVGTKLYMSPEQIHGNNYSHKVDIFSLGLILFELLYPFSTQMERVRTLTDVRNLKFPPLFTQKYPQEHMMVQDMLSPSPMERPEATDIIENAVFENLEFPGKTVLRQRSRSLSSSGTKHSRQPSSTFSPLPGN

[3] = target: T2, Eukaryotic translation initiation factor 2-alpha kinase 3 (Rattus norvegicus, UniProt Q9Z1Z1); experiment: Inhibition of PERK activation in rat INS-1 cells assessed as suppression of tunicamycin-induced CHOP mRNA expression after 8 hrs by qRT-PCR analysis; format: cell-based; how it was run: as §1
T2 sequence (Q9Z1Z1 whole entry): T1 sequence (whole entry)

[4] = tested on: INS1; experiment: Protection against tunicamycin ER stress-induced suppression of glucose-stimulated insulin secretion in rat INS-1 cells after 24 hrs by ELISA; format: functional, cell-based
How it was run: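 INS-1 cells were given tunicamycin 0.1 μg/mL and compound for 24 h, preincubated 1 h in KRBH (pH 7.4, 2% BSA) with 2.5 mM glucose, then given 1 h at low or high glucose. Secreted insulin was measured by ELISA and corrected for total protein (Bradford). Triplicate wells, three independent experiments.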

[5] = tested on: INS1; experiment: Cytoprotective activity in rat INS-1 cells assessed as protection against tunicamycin-induced ER stress-mediated reduction reduction in cell viability up to 10 uM after 3 days by MTT assay; format: functional, cell-based
How it was run: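 INS-1 cells, 3×10^3 per well, were exposed to tunicamycin 0.1 μg/mL with compound for 72 h. MTT was added for 3 h at 37 °C, then crystal-dissolving solution for 4 h, and absorbance read at 570 nm. Triplicate wells, three independent experiments.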

[6] = tested on: INS1; experiment: Protection against tunicamycin ER stress-induced suppression of INS1 mRNA expression in rat INS-1 cells up to 1 uM after 24 hrs by qRT-PCR analysis; format: functional, cell-based
How it was run: (§2)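 INS-1 cells were exposed to tunicamycin 0.1 μg/mL with compound or DMSO for 24 h. INS1, INS2, PDX1 and MafA mRNA were measured by qRT-PCR and normalized to cyclophilin A by the comparative Ct method. Triplicate wells, 3 independent experiments.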

[7] = tested on: INS1; experiment: Effect on ATF4 mRNA level in rat INS-1 cells up to 10 uM after 8 hrs by qRT-PCR analysis; format: ADME, cell-based; conditions: ins1, 8 h; how it was run: as §1
[8] = target: T1, Eukaryotic translation initiation factor 2-alpha kinase 3 (Rattus norvegicus); experiment: Inhibition of tunicamycin ER stress-induced PERK activation in rat INS-1 cells assessed as suppression of tunicamycin-induced increase in ATF4 protein levels up to 10 uM after 8 hrs by Western blot analysis; format: cell-based
How it was run: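 INS-1 cells were exposed to tunicamycin 0.1 μg/mL with compound or DMSO for 8 h. Lysates were immunoblotted for ATF4 and CHOP (1:1000). Bands were quantified by densitometry and normalized to α-tubulin; 3 independent experiments.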

[9] = tested on: Mus musculus; experiment: Antidiabetic activity in STZ-induced diabetic C57BL/6 mouse model assessed as blood glucose level at 5 mg/kg, ip administrated qd with streptozotocin for 5 days followed by compound administration alone for 2 more weeks measured on every third day during 5 hr fasting (reference value: 422 mg/dL); format: functional
[10] = tested on: INS1; experiment: Protection against tunicamycin ER stress-induced suppression of PDX1 mRNA expression in rat INS-1 cells up to 1 uM after 24 hrs by qRT-PCR analysis; format: functional, cell-based; how it was run: as §2
[11] = tested on: Mus musculus; experiment: Antidiabetic activity in STZ-induced diabetic overnight fasted C57BL/6 mouse model assessed as blood glucose level at 5 mg/kg, ip administrated qd with streptozotocin for 5 days followed by compound administration alone for 2 more weeks measured at 15 mins post last dose relative to control; format: functional, organism-based
How it was run: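 Same STZ/compound i.p. regimen in male C57BL/6 mice, vehicle group as control. Intraperitoneal glucose tolerance test in overnight-fasted mice: glucose 2 g/kg i.p., blood glucose read at set times after the glucose load.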

[12] = tested on: INS1; experiment: Cytotoxicity against rat INS-1 cells assessed as reduction in cell viability up to 10 uM after 3 days by CellTiter-Glo assay; format: cell-based; conditions: ins1, 72 h
How it was run: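 INS-1 cells, 3×10^3 per well, were given compound or DMSO alone (no tunicamycin) for 72 h. Intracellular ATP was read by luminescence and expressed as fold of untreated cells. Triplicate wells, three independent experiments.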

`O=C(NCc1ccc(C(F)(F)F)cc1)c1cccc(CN2CCCCC2)c1` was tested, and the inhibition [1] was “Active”, the inhibition [2] was “Active” and the IC50 [3] was 37 nM. The Activity [4] was “Active”, the Activity [5] was “Active” and the Activity [6] was “Active”. The Activity [7] was “Non-Toxic”, the inhibition [8] was “Active” and the Activity [9] was 314 mg/dL. For the same compound, the Activity [10] was “Active”, the Activity [11] was “Active” and the Activity [12] was “Non-Toxic”.
